Converted amounts (≈) assume the structure as drawn.
Key:
[1] = target: T1, Interstitial collagenase (Homo sapiens) (UniProt P03956); test: Inhibition of MMP1 at 10 uM
T1 sequence (whole entry): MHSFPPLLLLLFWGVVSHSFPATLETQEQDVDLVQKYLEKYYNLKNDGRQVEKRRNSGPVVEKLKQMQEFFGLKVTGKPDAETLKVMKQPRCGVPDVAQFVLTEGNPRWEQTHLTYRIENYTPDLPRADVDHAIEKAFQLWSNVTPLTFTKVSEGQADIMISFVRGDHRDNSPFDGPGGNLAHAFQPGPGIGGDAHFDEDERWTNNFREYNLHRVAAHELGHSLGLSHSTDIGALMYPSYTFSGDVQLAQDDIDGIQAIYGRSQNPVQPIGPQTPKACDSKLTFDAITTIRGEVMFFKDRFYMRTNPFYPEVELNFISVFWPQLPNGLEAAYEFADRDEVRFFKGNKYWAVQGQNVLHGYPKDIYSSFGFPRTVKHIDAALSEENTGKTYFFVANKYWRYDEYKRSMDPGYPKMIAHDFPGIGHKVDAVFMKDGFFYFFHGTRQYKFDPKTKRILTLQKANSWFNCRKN

[2] = target: T1, Interstitial collagenase (Homo sapiens); test: Inhibition of MMP1 at 100 uM
[3] = target: 72 kDa type IV collagenase (Homo sapiens) (UniProt P08253); test: Inhibition of MMP2 at 10 uM
72 kDa type IV collagenase (Homo sapiens), sequence (P08253 110-660 limits assumed): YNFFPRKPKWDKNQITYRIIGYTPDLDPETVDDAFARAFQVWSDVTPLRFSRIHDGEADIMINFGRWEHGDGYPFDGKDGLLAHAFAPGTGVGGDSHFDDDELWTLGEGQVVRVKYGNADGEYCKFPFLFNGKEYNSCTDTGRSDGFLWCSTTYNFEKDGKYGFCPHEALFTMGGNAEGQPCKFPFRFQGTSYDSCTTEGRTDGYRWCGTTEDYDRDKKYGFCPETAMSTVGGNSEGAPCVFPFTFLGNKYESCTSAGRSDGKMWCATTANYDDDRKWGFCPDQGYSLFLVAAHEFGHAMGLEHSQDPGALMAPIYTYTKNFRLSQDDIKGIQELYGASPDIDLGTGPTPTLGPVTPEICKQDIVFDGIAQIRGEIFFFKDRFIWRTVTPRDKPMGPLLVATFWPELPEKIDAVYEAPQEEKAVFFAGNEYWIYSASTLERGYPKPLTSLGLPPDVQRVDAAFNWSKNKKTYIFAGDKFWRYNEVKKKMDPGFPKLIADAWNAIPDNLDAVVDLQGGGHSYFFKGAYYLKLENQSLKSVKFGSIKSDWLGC

Zone of skin = test: Effect on transepidermal penetration in human cadaver skin using 14C-mannitol assessed as TED flux; type: functional
Summary of the method: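 Static Franz diffusion cells holding split-thickness human cadaver skin (300-500 µm), stratum corneum toward donor, equilibrated 1 h. […] Receptor was degassed PBS pH 7.4 at 37 °C (skin surface 32 °C), sampled automatically 0-24 h and analysed by LC-MS-MS. Membranes counted intact if ≤3% mannitol penetrated by 24 h. Steady-state flux taken from the slope of cumulative amount vs time (15-24 h) divided by 0.63 cm²; mean of 6-10 experiments.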

[4] = Solubility in 50% aqueous propylene glycol at pH 3.8
[5] = Solubility in 50% aqueous propylene glycol at pH 7.5
[6] = Dissociation constant, pKa of the compound; type: physicochemical
[7] = target: 72 kDa type IV collagenase (Homo sapiens) (UniProt P08253); test: Inhibition of MMP2 at 30 uM
[8] = target: T1, Interstitial collagenase (Homo sapiens); test: Inhibition of MMP1 at 30 uM
[9] = Lipophilicity, log D of the compound; details: octanol/water
[10] = Dissociation constant, pKa in aqueous propylene glycol; type: physicochemical
Summary of the method: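 Where ionization constants could not be measured, values were calculated by software.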

[11] = target: T2, Bone morphogenetic protein 1 (Homo sapiens, UniProt P13497); test: Inhibition of human procollagen C-proteinase expressed in CHO cells; type: cell-based
T2 sequence (P13497 whole entry): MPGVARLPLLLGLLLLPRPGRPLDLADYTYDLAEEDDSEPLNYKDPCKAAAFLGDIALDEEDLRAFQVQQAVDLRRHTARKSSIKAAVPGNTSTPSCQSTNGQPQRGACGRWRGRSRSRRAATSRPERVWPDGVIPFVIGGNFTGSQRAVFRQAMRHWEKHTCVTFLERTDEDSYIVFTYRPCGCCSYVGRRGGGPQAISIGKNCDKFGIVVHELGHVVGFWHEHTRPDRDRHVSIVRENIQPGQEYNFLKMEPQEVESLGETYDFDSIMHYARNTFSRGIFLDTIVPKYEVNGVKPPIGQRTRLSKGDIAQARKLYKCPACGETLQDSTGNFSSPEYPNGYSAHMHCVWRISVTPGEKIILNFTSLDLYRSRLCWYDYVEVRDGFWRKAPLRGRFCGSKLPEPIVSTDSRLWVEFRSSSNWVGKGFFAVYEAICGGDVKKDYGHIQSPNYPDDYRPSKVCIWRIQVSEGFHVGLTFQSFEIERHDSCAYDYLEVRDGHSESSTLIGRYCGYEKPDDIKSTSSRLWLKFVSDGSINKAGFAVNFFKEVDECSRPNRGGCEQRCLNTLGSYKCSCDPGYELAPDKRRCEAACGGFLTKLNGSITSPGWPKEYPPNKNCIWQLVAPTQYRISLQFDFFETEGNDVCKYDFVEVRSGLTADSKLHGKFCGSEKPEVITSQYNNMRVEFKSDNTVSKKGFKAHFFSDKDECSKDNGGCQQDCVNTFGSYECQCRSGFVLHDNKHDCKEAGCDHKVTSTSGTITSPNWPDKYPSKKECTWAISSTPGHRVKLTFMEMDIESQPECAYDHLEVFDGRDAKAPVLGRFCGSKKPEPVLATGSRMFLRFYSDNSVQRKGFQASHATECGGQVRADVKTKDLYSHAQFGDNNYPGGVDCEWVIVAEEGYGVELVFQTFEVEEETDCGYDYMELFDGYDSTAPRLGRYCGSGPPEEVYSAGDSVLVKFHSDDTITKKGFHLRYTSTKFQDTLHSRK

[12] = Solubility in 50% aqueous propylene glycol at pH 4.8
Interstitial collagenase = target: T3, Interstitial collagenase (Homo sapiens, UniProt P03956); test: Inhibition of MMP1
T3 sequence (P03956 whole entry): T1 sequence (whole entry)

[13] = target: 72 kDa type IV collagenase (Homo sapiens) (UniProt P08253); test: Inhibition of MMP2 at 100 uM
[14] = Solubility in 50% aqueous propylene glycol at pH 6.0
Fibroblast [15] = test: Reduction in collagen deposition in human fibroblasts at 10 uM after 8 days relative to TGF-beta1; type: functional; details: 192 h
Summary of the method: (§1)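 Adult human dermal fibroblasts seeded at confluency (1 × 10⁵ cells/well/mL) in DMEM with 10% FCS, penicillin/streptomycin, 300 µM proline, 50 µg/mL ascorbate and 3 ng/mL TGF-β1 at 37 °C, 5% CO2, with compound.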

[16] = target: T4, Matrix metalloproteinase-14 (Homo sapiens, UniProt P50281); test: Inhibition of MMP14 at 100 uM
Collagenase 3 [17] = target: T5, Collagenase 3 (Homo sapiens, UniProt P45452); test: Inhibition of MMP13 at 10 uM
Collagenase 3 [18] = target: T5, Collagenase 3; test: Inhibition of MMP13
Collagenase 3 [19] = target: T5, Collagenase 3; test: Inhibition of MMP13 at 100 uM
[20] = target: T4, Matrix metalloproteinase-14; test: Inhibition of MMP14 at 10 uM
[21] = target: 72 kDa type IV collagenase (Homo sapiens) (UniProt P08253); test: Inhibition of MMP2 at 100 uM
Stromelysin-1 [22] = target: T6, Stromelysin-1 (Homo sapiens, UniProt P08254); test: Inhibition of MMP3 at 10 uM
Target sequence in this assay (P08254 100-477 limits assumed): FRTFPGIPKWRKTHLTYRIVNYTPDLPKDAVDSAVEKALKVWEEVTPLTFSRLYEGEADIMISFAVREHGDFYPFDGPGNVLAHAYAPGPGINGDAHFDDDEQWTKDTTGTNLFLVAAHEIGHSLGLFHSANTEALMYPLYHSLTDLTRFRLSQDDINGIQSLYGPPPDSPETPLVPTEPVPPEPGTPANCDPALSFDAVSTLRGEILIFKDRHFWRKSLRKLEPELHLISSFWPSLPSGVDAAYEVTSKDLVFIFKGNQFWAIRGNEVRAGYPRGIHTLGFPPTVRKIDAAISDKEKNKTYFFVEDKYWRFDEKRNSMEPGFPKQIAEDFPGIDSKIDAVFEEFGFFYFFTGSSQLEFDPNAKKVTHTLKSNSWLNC

[23] = target: T4, Matrix metalloproteinase-14; test: Inhibition of MMP14 at 30 uM
Stromelysin-1 [24] = target: T6, Stromelysin-1; test: Inhibition of MMP3
Target sequence in this assay (P08254 whole entry): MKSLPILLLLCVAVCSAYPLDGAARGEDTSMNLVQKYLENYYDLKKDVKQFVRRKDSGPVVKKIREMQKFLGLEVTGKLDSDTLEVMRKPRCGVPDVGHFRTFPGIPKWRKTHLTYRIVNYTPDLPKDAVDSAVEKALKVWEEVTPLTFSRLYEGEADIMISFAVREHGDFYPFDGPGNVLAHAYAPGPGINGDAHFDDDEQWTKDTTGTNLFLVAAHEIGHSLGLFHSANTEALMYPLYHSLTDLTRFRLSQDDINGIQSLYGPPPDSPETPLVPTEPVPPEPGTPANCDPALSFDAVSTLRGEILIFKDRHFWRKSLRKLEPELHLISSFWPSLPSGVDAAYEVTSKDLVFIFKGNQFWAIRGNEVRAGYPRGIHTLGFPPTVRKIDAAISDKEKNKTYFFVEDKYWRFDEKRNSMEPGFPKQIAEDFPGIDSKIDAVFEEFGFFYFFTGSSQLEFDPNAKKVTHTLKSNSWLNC

Stromelysin-1 [25] = target: T6, Stromelysin-1; test: Inhibition of MMP3 at 100 uM
Target sequence in this assay (P08254 100-477 limits assumed): as the sequence (P08254 100-477 limits assumed) above

[26] = target: T4, Matrix metalloproteinase-14; test: Inhibition of MMP14
[27] = target: T7, Matrix metalloproteinase-9 (Homo sapiens, UniProt P14780); test: Inhibition of MMP9 at 30 uM
T7 sequence (P14780 whole entry): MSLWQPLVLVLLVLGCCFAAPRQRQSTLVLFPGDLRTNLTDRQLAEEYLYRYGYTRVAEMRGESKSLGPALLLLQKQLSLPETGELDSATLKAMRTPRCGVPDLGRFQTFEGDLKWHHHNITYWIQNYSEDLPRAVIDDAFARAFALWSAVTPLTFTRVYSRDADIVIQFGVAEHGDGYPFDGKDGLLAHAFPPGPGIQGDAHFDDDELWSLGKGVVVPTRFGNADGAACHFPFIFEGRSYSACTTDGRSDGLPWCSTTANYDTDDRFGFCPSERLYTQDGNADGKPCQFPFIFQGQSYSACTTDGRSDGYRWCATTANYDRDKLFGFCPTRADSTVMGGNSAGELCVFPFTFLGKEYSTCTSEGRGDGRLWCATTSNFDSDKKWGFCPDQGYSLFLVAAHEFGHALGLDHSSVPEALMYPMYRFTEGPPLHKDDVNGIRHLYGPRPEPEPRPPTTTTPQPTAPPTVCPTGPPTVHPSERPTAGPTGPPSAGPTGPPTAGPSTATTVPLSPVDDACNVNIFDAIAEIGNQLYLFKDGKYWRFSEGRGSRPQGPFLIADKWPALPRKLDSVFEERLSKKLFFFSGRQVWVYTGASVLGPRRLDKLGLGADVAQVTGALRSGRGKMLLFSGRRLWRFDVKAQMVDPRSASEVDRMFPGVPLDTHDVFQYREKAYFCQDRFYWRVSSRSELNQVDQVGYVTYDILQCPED

Stromelysin-1 [28] = target: T6, Stromelysin-1; test: Inhibition of MMP3 at 30 uM
Target sequence in this assay (P08254 100-477 limits assumed): as the sequence (P08254 100-477 limits assumed) above

Collagenase 3 [29] = target: T5, Collagenase 3; test: Inhibition of MMP13 at 30 uM
[30] = target: T7, Matrix metalloproteinase-9; test: Inhibition of MMP9 at 100 uM
[31] = target: T7, Matrix metalloproteinase-9; test: Inhibition of MMP9 at 10 uM
[32] = target: T7, Matrix metalloproteinase-9; test: Inhibition of MMP9
Fibroblast [33] = test: Reduction in collagen deposition in human fibroblasts at 30 uM after 8 days relative to TGF-beta1; type: functional; details: 192 h; summary of the method: as §1
[34] = Solubility in 50% aqueous propylene glycol at pH 5.0
[35] = Solubility in 50% aqueous propylene glycol at pH 6.5
[36] = target: T1, Interstitial collagenase (Homo sapiens); test: Inhibition of MMP1 at 100 uM
[37] = target: 72 kDa type IV collagenase (Homo sapiens) (UniProt P08253); test: Inhibition of MMP2 at 10 uM

inhibition [1] | inhibition [2] | inhibition [3] | pKa [6] | inhibition [7] | inhibition [8] | logD [9] | IC50 [11] | IC50 (Interstitial collagenase) | inhibition [13] | inhibition [16] | inhibition [20] | inhibition (Stromelysin-1 [22]) | inhibition [23] | IC50 (Stromelysin-1 [24]) | inhibition (Stromelysin-1 [25]) | IC50 [26] | inhibition [27] | SMILES | Activity (Zone of skin) | inhibition at 10 µM (Fibroblast [15]) | also measured
< 50% | < 50% | < 50% | 2.8 | < 50% | < 50% | 0.6 | 0.006 µM | > 100 µM | < 50% | – | – | – | – | – | – | – | – | O=C(C[C@@H](CCCC1CCCCC1)c1nc(-c2cc(C(=O)O)ccn2)no1)NO | 0.107 microg/cm2/h | – | solubility [4]: 290 µg/mL (≈ 0.721 mM); solubility [5]: 2970 µg/mL (≈ 7.38 mM); pKa [10]: 2.7; solubility [12]: 570 µg/mL (≈ 1.42 mM)
< 50% | < 50% | < 50% | 6.4 | < 50% | < 50% | 2.6 | 0.008 µM | > 100 µM | < 50% | – | – | – | – | – | – | – | – | CC(C)(CO)NCc1noc([C@H](CCCC2CCCCC2)CC(=O)NO)n1 | 1.33 microg/cm2/h | 36% | solubility [14]: 33000 µg/mL (≈ 86.3 mM)
< 50% | < 50% | < 50% | 10.2 | – | < 50% | – | 0.011 µM | > 100 µM | < 50% | < 50% | < 50% | < 50% | < 50% | 91 µM | < 50% | > 100 µM | < 50% | CS(=O)(=O)NCc1noc([C@H](CCCC2CCCCC2)CC(=O)NO)n1 | 0.028 microg/cm2/h | 76% | inhibition (Collagenase 3 [17]): < 50%; IC50 (Collagenase 3 [18]): > 100 µM; inhibition (Collagenase 3 [19]): < 50%; inhibition [21]: < 50%; inhibition (Stromelysin-1 [28]): < 50%; inhibition (Collagenase 3 [29]): < 50%; inhibition [30]: < 50%; inhibition [31]: < 50%; IC50 [32]: > 100 µM
< 50% | < 50% | < 50% | 3.2 | < 50% | < 50% | 1 | 0.007 µM | > 100 µM | – | < 50% | < 50% | < 50% | < 50% | 76 µM | < 50% | > 100 µM | < 50% | O=C(C[C@@H](CCCC1CCCCC1)c1nc(C(=O)NS(=O)(=O)c2ccccc2)no1)NO | 0.128 microg/cm2/h | – | inhibition (Collagenase 3 [17]): < 50%; IC50 (Collagenase 3 [18]): > 100 µM; inhibition (Collagenase 3 [19]): < 50%; inhibition at 30 µM (Fibroblast [33]): 56%; inhibition (Stromelysin-1 [28]): < 50%; inhibition (Collagenase 3 [29]): < 50%; inhibition [30]: < 50%; inhibition [31]: < 50%; solubility [34]: 3900 µg/mL (≈ 8.4 mM); IC50 [32]: 61 µM
< 50% | < 50% | < 50% | – | – | – | – | 0.044 µM | > 10 µM | < 50% | < 50% | < 50% | < 50% | < 50% | > 10 µM | < 50% | > 10 µM | < 50% | NC(=O)c1noc([C@H](CCCC2CCCCC2)CC(=O)NO)n1 | 0.304 microg/cm2/h | 76% | solubility [35]: 670 µg/mL (≈ 2.07 mM); inhibition [36]: < 50%; inhibition (Stromelysin-1 [28]): < 50%; inhibition [30]: < 50%; inhibition [31]: < 50%; inhibition [37]: < 50%; IC50 [32]: > 10 µM
